From ChEMBL document CHEMBL4138271, “Crystal Structures and Human Leukemia Cell Apoptosis Inducible Activities of Parthenolide Analogues Isolated from Piptocoma rufescens” (J Nat Prod, 2018)
Calls of active or inactive are those of the source. The calls are words filed in the database; no cut-off is given here.

Tests used:
MOLM-13 [1] = experiment: Induction of apoptosis in human MOLM13 cells assessed as early apoptotic cells at 1.3 uM after 24 hrs by Annexin-V FITC/7-AAD staining based flow cytometric method (reference value: 11.8%); type: functional
EOL1 [2] = experiment: Induction of apoptosis in human EOL-1 cells assessed as late apoptotic cells at 5 uM after 24 hrs by Annexin-V FITC/7-AAD staining based flow cytometric method (reference value: 0.535%); type: functional
EOL1 [3] = experiment: Induction of apoptosis in human EOL-1 cells assessed as early apoptotic cells at 5 uM after 24 hrs by Annexin-V FITC/7-AAD staining based flow cytometric method (reference value: 1.94%); type: functional
MOLM-13 [4] = experiment: Induction of apoptosis in human MOLM13 cells assessed as necrotic cells at 5 uM after 24 hrs by Annexin-V FITC/7-AAD staining based flow cytometric method (reference value: 0%); type: functional
EOL1 [5] = experiment: Induction of apoptosis in human EOL-1 cells assessed as necrotic cells at 5 uM after 24 hrs by Annexin-V FITC/7-AAD staining based flow cytometric method (reference value: 0.032%); type: functional
MOLM-13 [6] = experiment: Cytotoxicity against human MOLM13 cells after 72 hrs by MTS assay; type: functional, cell-based; details: MOLM-13, 72 h
EOL1 [7] = experiment: Induction of apoptosis in human EOL-1 cells assessed as caspase-3 activation at 10 uM after 72 hrs by immunoblotting analysis; type: functional, cell-based
Outline: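 EOL-1 cells (RPMI 1640, 10% FBS, 37 °C, 5% CO2) exposed 72 h; compounds at 10 μM, PKC412 at 10 nM. Harvested, PBS-washed, lysed in hypertonic NP-40 buffer with protease/phosphatase inhibitors; SDS-PAGE, PVDF transfer, rabbit monoclonal cleaved caspase-3 (Asp175) antibody 12 h, secondary 1 h, chemiluminescent detection; β-actin loading control. Representative blots of three independent experiments.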

EOL1 [8] = experiment: Cytotoxicity against human EOL-1 cells after 72 hrs by MTS assay; type: functional, cell-based; details: EOL1, 72 h
[9] = biological target: Transcription factor p65 (Homo sapiens) (UniProt Q04206); experiment: Inhibition of NFkappaB p65 in human MOLM13 cells at 10 uM after 72 hrs by immunoblotting method; type: cell-based
Chain of Transcription factor p65 (Homo sapiens) (Q04206 whole entry): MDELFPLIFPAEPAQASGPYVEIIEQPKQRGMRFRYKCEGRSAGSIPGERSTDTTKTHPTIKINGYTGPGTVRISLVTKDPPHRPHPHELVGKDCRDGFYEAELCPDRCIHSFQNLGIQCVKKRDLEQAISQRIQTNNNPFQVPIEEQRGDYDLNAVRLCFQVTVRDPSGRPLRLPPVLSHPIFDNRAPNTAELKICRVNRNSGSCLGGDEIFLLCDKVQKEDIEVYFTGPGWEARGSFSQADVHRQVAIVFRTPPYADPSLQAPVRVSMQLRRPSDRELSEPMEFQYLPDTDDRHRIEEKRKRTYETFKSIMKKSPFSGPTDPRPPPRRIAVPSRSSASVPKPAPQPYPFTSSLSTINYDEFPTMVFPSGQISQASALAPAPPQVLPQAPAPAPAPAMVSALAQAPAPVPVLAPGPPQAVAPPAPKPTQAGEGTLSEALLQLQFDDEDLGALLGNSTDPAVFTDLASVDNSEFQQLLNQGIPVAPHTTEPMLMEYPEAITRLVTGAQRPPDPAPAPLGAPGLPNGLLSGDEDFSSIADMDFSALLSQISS
Outline: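 MOLM-13 or EOL-1 cells treated 72 h at 10 μM. Cells washed in ice-cold PBS and lysed in hypertonic NP-40 buffer (10 mM HEPES pH 7.5, 0.5 M NaCl) with protease/phosphatase inhibitors. Protein measured by BCA; SDS-PAGE onto PVDF. Probed 12 h with rabbit monoclonal NF-κB-p65 antibody, goat β-actin as loading control, then chemiluminescence. Blots representative of three independent experiments.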

EOL1 [10] = experiment: Induction of apoptosis in human EOL-1 cells assessed as late apoptotic cells at 2.5 uM after 24 hrs by Annexin-V FITC/7-AAD staining based flow cytometric method (reference value: 0.535%); type: functional
MOLM-13 [11] = experiment: Synergistic antileukemic activity against human MOLM13 cells assessed as concentration required for <= 75% cell survival after 72 hrs in presence of midostaurin by CellTiter 96 AQueous One solution cell proliferation assay; type: functional
EOL1 [12] = experiment: Induction of apoptosis in human EOL-1 cells assessed as late apoptotic cells at 1.3 uM after 24 hrs by Annexin-V FITC/7-AAD staining based flow cytometric method (reference value: 0.535%); type: functional
EOL1 [13] = experiment: Synergistic antileukemic activity against human EOL-1 cells assessed as concentration required for <= 75% cell survival after 72 hrs in presence of midostaurin by CellTiter 96 AQueous One solution cell proliferation assay; type: functional
MOLM-13 [14] = experiment: Induction of apoptosis in human MOLM13 cells assessed as early apoptotic cells at 2.5 uM after 24 hrs by Annexin-V FITC/7-AAD staining based flow cytometric method (reference value: 11.8%); type: functional
EOL1 [15] = experiment: Induction of apoptosis in human EOL-1 cells assessed as live cells at 1.3 uM after 24 hrs by Annexin-V FITC/7-AAD staining based flow cytometric method (reference value: 97.5%); type: functional
EOL1 [16] = experiment: Induction of apoptosis in human EOL-1 cells assessed as necrotic cells at 1.3 uM after 24 hrs by Annexin-V FITC/7-AAD staining based flow cytometric method (reference value: 0.032%); type: functional
MOLM-13 [17] = experiment: Induction of apoptosis in human MOLM13 cells assessed as late apoptotic cells at 2.5 uM after 24 hrs by Annexin-V FITC/7-AAD staining based flow cytometric method (reference value: 1.43%); type: functional
MOLM-13 [18] = experiment: Induction of apoptosis in human MOLM13 cells assessed as early apoptotic cells at 5 uM after 24 hrs by Annexin-V FITC/7-AAD staining based flow cytometric method (reference value: 11.8%); type: functional
EOL1 [19] = experiment: Induction of apoptosis in human EOL-1 cells assessed as live cells at 5 uM after 24 hrs by Annexin-V FITC/7-AAD staining based flow cytometric method (reference value: 97.5%); type: functional
EOL1 [20] = experiment: Induction of apoptosis in human EOL-1 cells assessed as early apoptotic cells at 1.3 uM after 24 hrs by Annexin-V FITC/7-AAD staining based flow cytometric method (reference value: 1.94%); type: functional
MOLM-13 [21] = experiment: Induction of apoptosis in human MOLM13 cells assessed as necrotic cells at 2.5 uM after 24 hrs by Annexin-V FITC/7-AAD staining based flow cytometric method (reference value: 0%); type: functional
EOL1 [22] = experiment: Induction of apoptosis in human EOL-1 cells assessed as live cells at 2.5 uM after 24 hrs by Annexin-V FITC/7-AAD staining based flow cytometric method (reference value: 97.5%); type: functional
MOLM-13 [23] = experiment: Induction of apoptosis in human MOLM13 cells assessed as caspase-3 activation at 10 uM after 72 hrs by immunoblotting analysis; type: functional, cell-based
Outline: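 MOLM-13 cells treated 72 h with test compounds at 10 μM or PKC412 at 10 nM. Cells washed in ice-cold PBS, lysed at 10^8 cells/mL in NP-40 hypertonic buffer (pH 7.5) with protease/phosphatase inhibitors, then run on SDS-PAGE and PVDF. Blots probed 12 h with rabbit monoclonal cleaved caspase-3 (Asp175), β-actin as loading control. Representative of three independent experiments.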

MOLM-13 [24] = experiment: Induction of apoptosis in human MOLM13 cells assessed as necrotic cells at 1.3 uM after 24 hrs by Annexin-V FITC/7-AAD staining based flow cytometric method (reference value: 0%); type: functional
MOLM-13 [25] = experiment: Induction of apoptosis in human MOLM13 cells assessed as live cells at 2.5 uM after 24 hrs by Annexin-V FITC/7-AAD staining based flow cytometric method (reference value: 86.8%); type: functional
EOL1 [26] = experiment: Induction of apoptosis in human EOL-1 cells assessed as early apoptotic cells at 2.5 uM after 24 hrs by Annexin-V FITC/7-AAD staining based flow cytometric method (reference value: 1.94%); type: functional
HT-29 = experiment: Cytotoxicity against human HT-29 cells after 72 hrs by MTS assay; type: functional, cell-based; details: HT-29, 72 h
MOLM-13 [27] = experiment: Induction of apoptosis in human MOLM13 cells assessed as live cells at 1.3 uM after 24 hrs by Annexin-V FITC/7-AAD staining based flow cytometric method (reference value: 86.8%); type: functional
MOLM-13 [28] = experiment: Induction of apoptosis in human MOLM13 cells assessed as late apoptotic cells at 1.3 uM after 24 hrs by Annexin-V FITC/7-AAD staining based flow cytometric method (reference value: 1.43%); type: functional
MOLM-13 [29] = experiment: Induction of apoptosis in human MOLM13 cells assessed as live cells at 5 uM after 24 hrs by Annexin-V FITC/7-AAD staining based flow cytometric method (reference value: 86.8%); type: functional
EOL1 [30] = experiment: Induction of apoptosis in human EOL-1 cells assessed as necrotic cells at 2.5 uM after 24 hrs by Annexin-V FITC/7-AAD staining based flow cytometric method (reference value: 0.032%); type: functional
MOLM-13 [31] = experiment: Induction of apoptosis in human MOLM13 cells assessed as late apoptotic cells at 5 uM after 24 hrs by Annexin-V FITC/7-AAD staining based flow cytometric method (reference value: 1.43%); type: functional

C=C1C(=O)O[C@@H]2C[C@@H](C)/C=C\C(=O)[C@](C)(OC(C)=O)C[C@H](OC(=O)/C(C)=C\C)[C@@H]12
Activity (MOLM-13 [1]): 7.82%
Activity (EOL1 [2]): 92.9%
Activity (EOL1 [3]): 0.031%
Activity (MOLM-13 [4]): 25.5%
Activity (EOL1 [5]): 4.73%
IC50 (MOLM-13 [6]): 4.3 µM
Activity (EOL1 [7]): Active
IC50 (EOL1 [8]): 4.3 µM
inhibition [9]: Active
Activity (EOL1 [10]): 32.1%
Activity (MOLM-13 [11]): 1.9 µM
Activity (EOL1 [12]): 1.36%
Activity (EOL1 [13]): 2.5 µM
Activity (MOLM-13 [14]): 10.5%
Activity (EOL1 [15]): 96.7%
Activity (EOL1 [16]): 0.053%
Activity (MOLM-13 [17]): 2.77%
Activity (MOLM-13 [18]): 0.349%
Activity (EOL1 [19]): 2.79%
Activity (EOL1 [20]): 1.87%
Activity (MOLM-13 [21]): 0.276%
Activity (EOL1 [22]): 63.8%
Activity (MOLM-13 [23]): Active
Activity (MOLM-13 [24]): 0.147%
Activity (MOLM-13 [25]): 86.5%
Activity (EOL1 [26]): 1.33%
IC50 (HT-29): 1200 nM
Activity (MOLM-13 [27]): 90.8%
Activity (MOLM-13 [28]): 1.28%
Activity (MOLM-13 [29]): 0.583%
Activity (EOL1 [30]): 2.72%
Activity (MOLM-13 [31]): 73.6%
